Measured values reported in ChEMBL document CHEMBL1275280, “Synthesis, structural elucidation and DNA-dependant protein kinase and antiplatelet studies of 2-amino-[5, 6, 7, 8-mono and 7, 8-di-substituted]-1,3-benzoxazines” (Eur J Med Chem, 2010).
The source made the active and inactive calls. The calls are words filed in the database; no cut-off is given here.

Key:
Platelet = test: Inhibition of collagen-induced platelet aggregation in human venous blood by optical method based aggregometry; format: functional, tissue-based
[1] = Inhibition of DNA-dependent protein kinase at 4 uM
How it was run: (§1)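 Compound in DMSO was added in place of water, at final concentrations of 1.6–4.0. The reaction was stopped with termination buffer and captured on a biotin membrane. After washing, scintillation counts gave percent inhibition relative to the full-reaction positive control (n = 3).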

[2] = Inhibition of DNA-dependent protein kinase at 2 uM; how it was run: as §1
[3] = Inhibition of DNA-dependent protein kinase at 1.6 uM; how it was run: as §1

SMILES	IC50 (Platelet) [µM]	also measured
O=c1nc(N2CCOCC2)oc2cc(OCc3ccncc3)ccc12	45	
O=c1nc(N2CCOCC2)oc2ccc(OCCCl)cc12	87	
CC(C)c1cccc2c(=O)nc(N3CCOCC3)oc12	70	
Cc1c(OCCN2CCN(C)CC2)ccc2c(=O)nc(N3CCCCC3)oc12	36	
Cc1c(OCCCl)ccc2c(=O)nc(N3CCOCC3)oc12	36	
O=c1nc(N2CCOCC2)oc2cccc(OCCCl)c12	≥ 100	
O=c1nc(N2CCOCC2)oc2c(OCCCl)cccc12	60	
O=c1nc(N2CCOCC2)oc2cccc(OCc3ccccc3)c12	≥ 100	
CN1CCN(CCOc2ccc3c(=O)nc(N4CCOCC4)oc3c2)CC1		inhibition [1]: Active
CN1CCN(CCOc2ccc3oc(N4CCOCC4)nc(=O)c3c2)CC1	≥ 86	inhibition [1]: inactive
Cc1c(OCCN2CCN(C)CC2)ccc2c(=O)nc(N3CCOCC3)oc12		inhibition [1]: Active
O=c1nc(N2CCOCC2)oc2cc(OCc3ccccn3)ccc12	75	
O=c1nc(N2CCOCC2)oc2ccc(OCc3cccnc3)cc12	≥ 90	
CCOc1ccc2c(=O)nc(N3CCOCC3)oc2c1	85	
Cc1c(O)ccc2c(=O)nc(N3CCSCC3)oc12	≥ 100	
O=c1nc(N2CCOCC2)oc2cc(OCc3cccnc3)ccc12	70	
Cc1c(OCc2cccnc2)ccc2c(=O)nc(N3CCOCC3)oc12	2	inhibition [1]: Active

SMILES	IC50 (Platelet) [µM]	also measured
Cc1c(OCCN2CCN(C)CC2)ccc2c(=O)nc(N3CCSCC3)oc12	47	
Cc1c(OCCBr)ccc2c(=O)nc(N3CCCCC3)oc12	61	
O=c1nc(N2CCOCC2)oc2ccc(OCCBr)cc12	83	
CN1CCN(CCOc2cccc3c(=O)nc(N4CCOCC4)oc23)CC1	80	inhibition [1]: Active
O=c1nc(N2CCOCC2)oc2c(OCc3cccnc3)cccc12	22	
O=c1nc(N2CCOCC2)oc2c(-c3ccccc3)cccc12		inhibition [2]: Active
Cc1c(OCCBr)ccc2c(=O)nc(N3CCSCC3)oc12	75	
O=c1nc(N2CCOCC2)oc2c(OCCBr)cccc12	70	
O=c1nc(N2CCOCC2)oc2cccc(OCc3cccnc3)c12	≥ 100	
Cc1c(OCc2ccncc2)ccc2c(=O)nc(N3CCOCC3)oc12	4	inhibition [2]: Active
CN1CCN(CCOc2cccc3oc(N4CCOCC4)nc(=O)c23)CC1	≥ 100	inhibition [1]: inactive
Cc1c(OCc2ccccn2)ccc2c(=O)nc(N3CCOCC3)oc12	34	inhibition [3]: Active
O=c1nc(N2CCOCC2)oc2c(OCc3ccncc3)cccc12	70	
Cc1c(O)ccc2c(=O)nc(C3CCNCC3)oc12	≥ 90	
O=c1nc(N2CCOCC2)oc2c(OCc3ccccc3)cccc12	53	
O=c1nc(N2CCOCC2)oc2cc(F)ccc12	80	
O=c1nc(N2CCOCC2)oc2ccc(OCc3ccccc3)cc12	≥ 100	
